The source made the active and inactive calls. The calls are words filed in the database; no cut-off is given here.
Assays:
[1] = target: ALK tyrosine kinase receptor (Homo sapiens) (UniProt Q9UM73); test: Inhibition of ALK (unknown origin) at 10 uM after 30 mins by fluorescence assay
In short: (§1)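 Single 10 μM test. Enzyme preincubated with compound in Hepes/Tris pH 7.4, EGTA/Tris, MgCl2, DTT, 0.008 % Tween 20. Substrate peptide and ATP added; 30 min at room temperature. Stopped with EDTA; europium-labelled anti-phospho PT66 antibody added, TR-FRET read after 60 min. Percent inhibition versus control enzyme activity; no-enzyme basal control; duplicate.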

[2] = target: RAC-alpha serine/threonine-protein kinase (Homo sapiens) (UniProt P31749); test: Inhibition of AKT1 (unknown origin) at 10 uM after 30 mins by fluorescence assay; in short: as §1
RAC-alpha serine/threonine-protein kinase (Homo sapiens), sequence (P31749 whole entry): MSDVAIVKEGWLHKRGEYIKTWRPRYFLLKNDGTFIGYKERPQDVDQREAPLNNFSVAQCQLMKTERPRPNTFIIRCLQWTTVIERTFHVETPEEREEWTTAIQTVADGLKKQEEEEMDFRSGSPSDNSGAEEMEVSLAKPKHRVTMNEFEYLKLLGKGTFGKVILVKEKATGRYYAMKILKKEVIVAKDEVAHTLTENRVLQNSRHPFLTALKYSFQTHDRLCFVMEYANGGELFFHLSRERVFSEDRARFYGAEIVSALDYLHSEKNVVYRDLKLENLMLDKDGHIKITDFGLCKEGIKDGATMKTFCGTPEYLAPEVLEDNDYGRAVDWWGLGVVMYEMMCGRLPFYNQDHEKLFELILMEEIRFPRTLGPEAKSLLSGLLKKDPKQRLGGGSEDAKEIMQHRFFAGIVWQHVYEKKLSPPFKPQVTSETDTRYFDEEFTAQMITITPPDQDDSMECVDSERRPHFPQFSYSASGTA

Aorta [3] = test: Antiangiogenic activity in Sprague-Dawley rat aortic rings assessed as inhibition of microvessel outgrowth at 50 uM after 6 days by matrigel assay; format: functional; conditions: for inhibition at 50 µM: 144 h
In short: (§2)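 Aortas from 8–10-week-old male Sprague Dawley rats cleaned of fibroadipose tissue, cut into 1-mm rings, embedded between two Matrigel layers. Compound or vehicle (0.5 % DMSO) added every other day for 6 days; imaged day 7 (×200). Sprouting area quantified as pixels versus vehicle; mean ± SD, three independent experiments.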

PC-3 = test: Antiproliferative activity against human PC3 cells after 48 hrs by MTT assay; format: functional, cell-based; conditions: PC-3, 48 h
In short: (§3)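 Cells kept in RPMI 1640 with 10 % FBS at 37 °C, 5 % CO2. Seeded 5,000/well, allowed 4 h, then exposed to serial dilutions for 48 h. MTT added for the last 4 h; formazan dissolved in DMSO, absorbance at 570 nm.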

HCT-116 = test: Antiproliferative activity against human HCT116 cells after 48 hrs by MTT assay; format: functional, cell-based; conditions: HCT-116, 48 h; in short: as §3
MDA-MB-231 = test: Antiproliferative activity against human MDA-MB-231 cells after 48 hrs by MTT assay; format: functional, cell-based; conditions: MDA-MB-231, 48 h; in short: as §3
Aorta [4] = test: Antiangiogenic activity in Sprague-Dawley rat aortic rings assessed as inhibition of microvessel outgrowth at 10 uM after 6 days by matrigel assay; format: functional; conditions: 144 h; in short: as §2
Aorta [5] = test: Antiangiogenic activity in Sprague-Dawley rat aortic rings assessed as inhibition of microvessel outgrowth at 1 uM after 6 days by matrigel assay; format: functional; conditions: 144 h; in short: as §2
Aorta [6] = test: Antiangiogenic activity in Sprague-Dawley rat aortic rings assessed as reduction of microvessel outgrowth after 6 days by matrigel assay; format: functional, tissue-based; in short: as §2
HUVEC [7] = test: Antiangiogenic activity in HUVEC assessed as inhibition of tube formation at 10 uM after 6 hrs by matrigel assay; format: functional; conditions: Homo sapiens
In short: (§4)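 HUVECs seeded at 40,000 cells/well on Matrigel (gelled 30 min, 37 °C) in M199 with 5 % FBS plus compound or vehicle (0.5 % DMSO); 6 h at 37 °C, 5 % CO2. Tubes photographed by phase-contrast (×200); tube area measured as pixels and compared with vehicle. Mean ± SD of three independent experiments.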

HUVEC [8] = test: Antiangiogenic activity in HUVEC assessed as inhibition of tube formation at 50 uM after 6 hrs by matrigel assay; format: functional; conditions: Homo sapiens; in short: as §4
[9] = target: Platelet-derived growth factor receptor beta (Homo sapiens) (UniProt P09619); test: Inhibition of PDGFR-beta (unknown origin) at 10 uM after 30 mins by fluorescence assay
Platelet-derived growth factor receptor beta (Homo sapiens), sequence (P09619 whole entry): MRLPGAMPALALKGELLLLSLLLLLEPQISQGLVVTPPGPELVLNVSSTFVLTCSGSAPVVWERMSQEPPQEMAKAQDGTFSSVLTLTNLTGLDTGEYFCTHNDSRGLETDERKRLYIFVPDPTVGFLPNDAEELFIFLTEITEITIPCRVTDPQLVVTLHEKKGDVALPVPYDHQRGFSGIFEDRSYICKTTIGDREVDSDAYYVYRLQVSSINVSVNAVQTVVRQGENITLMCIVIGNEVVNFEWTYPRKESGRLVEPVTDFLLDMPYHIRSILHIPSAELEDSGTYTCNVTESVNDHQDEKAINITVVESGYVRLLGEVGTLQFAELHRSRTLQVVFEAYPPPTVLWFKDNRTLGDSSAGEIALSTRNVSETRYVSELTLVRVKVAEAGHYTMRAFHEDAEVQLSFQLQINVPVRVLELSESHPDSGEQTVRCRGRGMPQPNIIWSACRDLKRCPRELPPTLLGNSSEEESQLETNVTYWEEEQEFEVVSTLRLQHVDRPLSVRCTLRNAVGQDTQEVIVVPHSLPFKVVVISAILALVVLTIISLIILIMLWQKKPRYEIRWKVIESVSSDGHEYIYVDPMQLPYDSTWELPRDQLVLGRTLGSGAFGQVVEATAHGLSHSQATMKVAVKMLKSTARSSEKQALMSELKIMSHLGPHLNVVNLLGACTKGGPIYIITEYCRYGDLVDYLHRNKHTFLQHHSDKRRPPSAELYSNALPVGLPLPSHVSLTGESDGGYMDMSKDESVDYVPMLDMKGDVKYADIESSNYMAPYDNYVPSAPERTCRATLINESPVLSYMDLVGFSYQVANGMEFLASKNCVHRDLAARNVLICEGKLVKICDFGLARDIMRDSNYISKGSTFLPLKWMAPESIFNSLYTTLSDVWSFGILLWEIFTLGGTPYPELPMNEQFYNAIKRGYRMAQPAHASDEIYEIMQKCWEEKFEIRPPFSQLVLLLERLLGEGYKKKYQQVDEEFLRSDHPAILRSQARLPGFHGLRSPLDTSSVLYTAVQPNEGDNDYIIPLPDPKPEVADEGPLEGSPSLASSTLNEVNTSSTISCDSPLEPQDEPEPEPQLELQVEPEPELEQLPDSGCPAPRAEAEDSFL

[10] = target: Vascular endothelial growth factor receptor 2 (Homo sapiens) (UniProt P35968); test: Inhibition of VEGFR2 (unknown origin) at 10 uM after 30 mins by fluorescence assay
Vascular endothelial growth factor receptor 2 (Homo sapiens), sequence (P35968 whole entry): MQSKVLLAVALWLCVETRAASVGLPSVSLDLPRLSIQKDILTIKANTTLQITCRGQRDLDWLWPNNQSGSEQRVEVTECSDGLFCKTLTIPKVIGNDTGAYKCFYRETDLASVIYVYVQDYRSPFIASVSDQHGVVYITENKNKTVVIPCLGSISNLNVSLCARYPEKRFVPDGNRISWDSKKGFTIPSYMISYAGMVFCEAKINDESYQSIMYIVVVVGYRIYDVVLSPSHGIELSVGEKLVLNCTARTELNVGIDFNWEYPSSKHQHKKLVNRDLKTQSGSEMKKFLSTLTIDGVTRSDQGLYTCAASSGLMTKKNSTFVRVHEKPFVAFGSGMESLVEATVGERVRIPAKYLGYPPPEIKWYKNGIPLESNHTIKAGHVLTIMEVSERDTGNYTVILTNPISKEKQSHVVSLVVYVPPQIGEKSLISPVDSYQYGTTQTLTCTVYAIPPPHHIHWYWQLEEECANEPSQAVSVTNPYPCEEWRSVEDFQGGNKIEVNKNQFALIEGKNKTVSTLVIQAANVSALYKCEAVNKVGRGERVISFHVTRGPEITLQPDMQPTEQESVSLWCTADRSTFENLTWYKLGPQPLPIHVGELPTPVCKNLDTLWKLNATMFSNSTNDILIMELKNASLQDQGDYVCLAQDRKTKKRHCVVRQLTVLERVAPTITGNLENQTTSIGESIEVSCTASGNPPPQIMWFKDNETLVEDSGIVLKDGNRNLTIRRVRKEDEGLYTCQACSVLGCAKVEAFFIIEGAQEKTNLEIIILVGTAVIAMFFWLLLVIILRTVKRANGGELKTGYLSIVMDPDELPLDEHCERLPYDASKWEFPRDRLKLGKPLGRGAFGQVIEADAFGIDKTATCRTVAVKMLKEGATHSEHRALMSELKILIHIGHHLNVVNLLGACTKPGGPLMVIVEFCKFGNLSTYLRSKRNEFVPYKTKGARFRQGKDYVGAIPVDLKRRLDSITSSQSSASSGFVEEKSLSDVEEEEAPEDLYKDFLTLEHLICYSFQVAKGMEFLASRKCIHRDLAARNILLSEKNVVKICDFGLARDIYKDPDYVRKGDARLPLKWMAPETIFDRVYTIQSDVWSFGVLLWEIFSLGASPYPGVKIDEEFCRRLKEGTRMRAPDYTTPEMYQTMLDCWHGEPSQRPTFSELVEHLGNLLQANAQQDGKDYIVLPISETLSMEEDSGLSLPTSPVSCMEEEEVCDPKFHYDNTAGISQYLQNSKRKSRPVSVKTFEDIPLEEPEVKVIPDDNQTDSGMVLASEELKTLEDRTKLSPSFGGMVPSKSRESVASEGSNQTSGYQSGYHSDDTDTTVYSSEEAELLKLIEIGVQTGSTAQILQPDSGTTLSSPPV

A549 = test: Antiproliferative activity against human A549 cells after 48 hrs by MTT assay; format: functional, cell-based; conditions: A549, 48 h; in short: as §3
K562 = test: Antiproliferative activity against human K562 cells after 48 hrs by MTT assay; format: functional, cell-based; conditions: K562, 48 h; in short: as §3
HUVEC [11] = test: Antiproliferative activity against human HUVEC cells after 48 hrs by MTT assay; format: functional, cell-based; in short: as §3
MCF7 = test: Antiproliferative activity against human MCF7 cells after 48 hrs by MTT assay; format: functional, cell-based; conditions: MCF7, 48 h; in short: as §3

ALK tyrosine kinase receptor (Homo sapiens), sequence (Q9UM73 19-1620 limits assumed): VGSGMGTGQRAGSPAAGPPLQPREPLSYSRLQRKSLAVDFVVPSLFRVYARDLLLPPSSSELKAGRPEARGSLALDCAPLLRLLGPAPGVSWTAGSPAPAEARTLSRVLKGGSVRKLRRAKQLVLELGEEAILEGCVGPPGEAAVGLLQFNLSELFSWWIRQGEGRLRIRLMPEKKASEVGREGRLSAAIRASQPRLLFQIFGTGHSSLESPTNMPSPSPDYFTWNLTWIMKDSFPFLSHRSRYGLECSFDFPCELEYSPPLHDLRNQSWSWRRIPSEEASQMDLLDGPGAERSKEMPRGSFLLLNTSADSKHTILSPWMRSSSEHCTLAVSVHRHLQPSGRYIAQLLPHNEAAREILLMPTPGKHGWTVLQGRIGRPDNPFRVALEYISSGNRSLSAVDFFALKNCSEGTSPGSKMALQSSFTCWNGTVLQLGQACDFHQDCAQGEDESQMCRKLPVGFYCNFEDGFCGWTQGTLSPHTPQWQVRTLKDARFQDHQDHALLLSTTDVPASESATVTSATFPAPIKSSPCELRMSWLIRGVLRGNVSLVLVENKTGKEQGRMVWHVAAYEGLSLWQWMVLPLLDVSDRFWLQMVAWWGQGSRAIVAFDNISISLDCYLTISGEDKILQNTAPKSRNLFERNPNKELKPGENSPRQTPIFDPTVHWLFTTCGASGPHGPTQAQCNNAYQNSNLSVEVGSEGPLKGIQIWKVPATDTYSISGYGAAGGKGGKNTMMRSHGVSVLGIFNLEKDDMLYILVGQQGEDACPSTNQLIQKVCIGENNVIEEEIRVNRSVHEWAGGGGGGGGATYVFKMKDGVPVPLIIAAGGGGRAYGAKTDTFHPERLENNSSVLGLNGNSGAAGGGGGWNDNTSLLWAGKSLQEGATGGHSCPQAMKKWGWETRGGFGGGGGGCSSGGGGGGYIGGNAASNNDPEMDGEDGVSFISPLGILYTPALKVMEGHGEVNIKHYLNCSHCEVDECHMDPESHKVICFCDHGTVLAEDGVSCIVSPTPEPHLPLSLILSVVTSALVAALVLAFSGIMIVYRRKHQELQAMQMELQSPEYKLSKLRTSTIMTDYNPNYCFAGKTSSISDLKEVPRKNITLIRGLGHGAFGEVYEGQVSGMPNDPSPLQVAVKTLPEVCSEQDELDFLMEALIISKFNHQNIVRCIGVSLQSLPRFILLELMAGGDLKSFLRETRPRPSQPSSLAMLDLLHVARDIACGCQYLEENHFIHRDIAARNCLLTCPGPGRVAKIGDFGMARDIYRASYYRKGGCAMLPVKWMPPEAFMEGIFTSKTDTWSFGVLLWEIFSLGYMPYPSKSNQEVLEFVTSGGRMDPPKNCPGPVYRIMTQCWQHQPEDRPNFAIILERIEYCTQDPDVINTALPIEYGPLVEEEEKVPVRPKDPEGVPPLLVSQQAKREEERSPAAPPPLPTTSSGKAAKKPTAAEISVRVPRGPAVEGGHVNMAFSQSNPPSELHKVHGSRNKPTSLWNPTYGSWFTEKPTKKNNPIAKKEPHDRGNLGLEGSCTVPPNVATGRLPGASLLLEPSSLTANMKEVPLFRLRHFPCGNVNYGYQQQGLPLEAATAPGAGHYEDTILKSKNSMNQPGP

SMILES | inhibition [1] | inhibition [2] | IC50 (PC-3) | IC50 (HCT-116) | IC50 (MDA-MB-231) | inhibition [9] | inhibition [10] | IC50 (A549) | IC50 (K562) | IC50 (MCF7) | inhibition (Aorta [3]) | inhibition at 10 µM (Aorta [4]) | inhibition at 1 µM (Aorta [5]) | Activity (Aorta [6]) | inhibition at 50 µM (Aorta [3]) | inhibition at 10 µM (HUVEC [7]) | inhibition at 50 µM (HUVEC [8]) | IC50 (HUVEC [11]) | inhibition (HUVEC [7])
COc1ccc(C(=O)Nc2cc(Sc3ncn[nH]3)c(O)c3ccccc23)cc1 | inactive | 30.8% | > 100 µM | > 100 µM | > 100 µM | – | – | – | – | – | Active | – | – | – | – | – | – | – | –
COc1cccc(C(=O)Nc2cc(Sc3ncn[nH]3)c(O)c3ccccc23)c1 | inactive | 19.4% | 42.1 µM | > 100 µM | > 100 µM | – | – | – | – | – | Active | – | – | – | – | – | – | – | –
O=C(Nc1cc(Sc2ncn[nH]2)c(O)c2ccccc12)c1cccc([N+](=O)[O-])c1 | inactive | 29.3% | 26.9 µM | 70.2 µM | 48 µM | – | – | – | – | – | Active | – | – | – | – | – | – | – | –
O=C(Nc1cc(Sc2nncs2)c(O)c2ccccc12)c1ccc(Cl)cc1 | 4.2% | 7.5% | > 100 µM | > 100 µM | > 100 µM | – | – | – | – | – | Active | – | – | – | – | – | > 80% | – | –
Cn1nnnc1Sc1cc(NC(=O)c2ccc(Cl)cc2)c2ccccc2c1O | inactive | 13.1% | > 100 µM | > 100 µM | > 100 µM | – | – | – | – | – | Active | – | – | – | – | – | – | – | –
CNC(=O)c1cc(Oc2ccc(NC(=O)Nc3ccc(Cl)c(C(F)(F)F)c3)cc2)ccn1 [SORAFENIB] | – | – | 24.2 µM | 8.08 µM | 14.6 µM | – | – | 12.5 µM | 13.8 µM | 7.33 µM | – | – | – | – | – | – | – | 6.42 µM | –
O=C(/C=C/c1ccc(Cl)cc1)Nc1cc(Sc2ncn[nH]2)c(O)c2ccccc12 | 0.7% | 31.8% | > 100 µM | > 100 µM | > 100 µM | – | – | – | – | – | Active | – | – | – | – | – | – | – | –
O=C(Nc1cc(Sc2ncn[nH]2)c(O)c2ccccc12)c1ccc([N+](=O)[O-])cc1 | 3.37% | 37.3% | 53.5 µM | > 100 µM | > 100 µM | – | – | – | – | – | Active | – | – | – | – | – | > 80% | – | –
O=C(Nc1cc(Sc2ncnc3nc[nH]c23)c(O)c2ccccc12)c1ccccc1[N+](=O)[O-] | inactive | 50.7% | > 100 µM | 31.7 µM | 54.2 µM | – | – | > 100 µM | 37.2 µM | > 100 µM | – | – | > 70% | Dose-dependent effect | 96% | – | > 80% | – | –
CN[C@@H]1C[C@H]2O[C@@](C)([C@@H]1OC)n1c3ccccc3c3c4c(c5c6ccccc6n2c5c31)C(=O)NC4 | 97.9% | – | – | – | – | – | – | – | – | – | – | – | – | – | – | – | – | – | –
O=C(Nc1cc(Sc2ncnc3nc[nH]c23)c(O)c2ccccc12)c1ccc([N+](=O)[O-])cc1 | – | – | > 100 µM | > 100 µM | > 100 µM | – | – | – | – | – | Active | – | – | – | – | – | – | – | –

Second part, led by results:

inhibition [1] | inhibition [2] | IC50 (PC-3) | IC50 (HCT-116) | IC50 (MDA-MB-231) | inhibition [9] | inhibition [10] | IC50 (A549) | IC50 (K562) | IC50 (MCF7) | SMILES | inhibition (Aorta [3]) | inhibition at 10 µM (Aorta [4]) | inhibition at 1 µM (Aorta [5]) | Activity (Aorta [6]) | inhibition at 50 µM (Aorta [3]) | inhibition at 10 µM (HUVEC [7]) | inhibition at 50 µM (HUVEC [8]) | IC50 (HUVEC [11]) | inhibition (HUVEC [7])
9.25% | 8.48% | 49.5 µM | > 100 µM | > 100 µM | – | – | – | – | – | Cc1nnc(Sc2cc(NC(=O)c3ccc(Cl)cc3)c3ccccc3c2O)s1 | – | 23% | 18% | Dose-dependent effect | 91% | 81% | > 80% | – | –
56.8% | 85.8% | 52.5 µM | 10.2 µM | 21.4 µM | 37.9% | 65.2% | 40.5 µM | 10.8 µM | 2.81 µM | O=C(Nc1cc(Sc2ncn[nH]2)c(O)c2ccccc12)c1ccccc1[N+](=O)[O-] | – | – | 91% | Dose-dependent effect | 95% | 83% | > 80% | 5.34 µM | –
inactive | 40.6% | > 100 µM | > 100 µM | > 100 µM | – | – | – | – | – | O=C(/C=C/c1ccc([N+](=O)[O-])cc1)Nc1cc(Sc2ncn[nH]2)c(O)c2ccccc12 | Active | – | – | – | – | – | – | – | –
inactive | 21.7% | 66.4 µM | > 100 µM | 23 µM | – | – | 38.4 µM | 16.9 µM | 14.4 µM | O=C(Nc1cc(Sc2ncnc3nc[nH]c23)c(O)c2ccccc12)c1ccc(Cl)cc1 | – | – | > 70% | Dose-dependent effect | 92% | – | – | 7.53 µM | –
inactive | 26.1% | > 100 µM | > 100 µM | > 100 µM | – | – | – | – | – | O=C(/C=C/c1ccccc1)Nc1cc(Sc2ncn[nH]2)c(O)c2ccccc12 | Active | – | – | – | – | – | > 80% | – | –
14.9% | 31.6% | > 100 µM | > 100 µM | 52.5 µM | – | – | – | – | – | COc1ccc(/C=C/C(=O)Nc2cc(Sc3ncn[nH]3)c(O)c3ccccc23)cc1OC | Active | – | – | – | – | – | – | – | –
inactive | 50.1% | 5.52 µM | 43.3 µM | 25.7 µM | – | – | 41.9 µM | 18.8 µM | > 100 µM | O=C(Nc1cc(Sc2ncn[nH]2)c(O)c2ccccc12)c1ccc(Cl)cc1 | inactive | – | – | – | – | – | 65% | > 100 µM | Active
inactive | 46% | 85.6 µM | > 100 µM | > 100 µM | – | – | – | – | – | O=C(Nc1cc(Sc2ncn[nH]2)c(O)c2ccccc12)c1cccc(Cl)c1 | Active | – | – | – | – | – | > 80% | – | –
inactive | 20.2% | 59.5 µM | > 100 µM | > 100 µM | – | – | – | – | – | Cc1cccc(C(=O)Nc2cc(Sc3ncn[nH]3)c(O)c3ccccc23)c1 | Active | – | – | – | – | – | – | – | –
inactive | 41.6% | > 100 µM | > 100 µM | 45.1 µM | – | – | – | – | – | O=C(Nc1cc(Sc2ncn[nH]2)c(O)c2ccccc12)c1ccc2ccccc2c1 | Active | – | – | – | – | – | – | – | –

— ChEMBL document CHEMBL2390901, “Synthesis and biological evaluation of N-(4-hydroxy-3-mercaptonaphthalen-1-yl)amides as inhibitors of angiogenesis and tumor growth” (Eur J Med Chem, 2013)
